From ChEMBL document CHEMBL3102736, “Synthesis and evaluation of cytotoxic activities of new guanidines derived from carbazoles” (Bioorg Med Chem Lett, 2014)
Activity calls are given as the source filed them. No cut-off for these calls is given here.

Experiments:
DNA [1] = assay: Binding affinity to calf thymus DNA at 10^-4 M by fluorescence assay; format: nucleic-acid assay; conditions: Bos taurus
In short: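 Fluorescence titration at 37 °C in 0.01 M Tris, pH 7.4. Compound working solution at 10^-4 M (diluted from a 10^-2 M DMSO stock); calf thymus DNA added at increasing levels across 25–100 µg/mL. Excitation at 290 nm, emission recorded over 330–390 nm.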

DNA [2] = assay: Binding affinity to calf thymus DNA at 10^-4 M by UV-Visible spectrophotometry; format: nucleic-acid assay; conditions: Bos taurus
In short: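 Compound working solution at 10^-4 M (diluted from DMSO stock in 0.01 M Tris) in Tris buffer (0.01 M, pH 7.4) at 37 °C. UV-Vis absorption spectra (230–500 nm) recorded without and with calf thymus DNA at a fixed 100 µg/mL.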

MRC5 [3] = assay: Cytotoxicity against human MRC5 cells at 10^-6 M after 72 hrs by MTS assay; format: functional, cell-based
In short: (§1)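 KB and MRC5-SV2 cells grown in D-MEM with 10% fetal calf serum and antibiotics under 5% CO2. Seeded at 650–2000 cells/well and dosed 24 h later at 10^-6 or 10^-5 M from DMSO (1% final). After 72 h, MTS added for 3 h at 37 °C, then A490 read. % inhibition = (1 − OD treated/OD control) × 100.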

MRC5 [4] = assay: Cytotoxicity against human MRC5 cells at 10^-5 M after 72 hrs by MTS assay; format: functional, cell-based; in short: as §1
PC-3 [5] = assay: Cytotoxicity against human PC3 cells at 10^-6 M after 72 hrs by MTS assay; format: functional, cell-based
In short: (§2)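 HCT116, MCF7 and PC3 cells grown in RPMI with 10% fetal calf serum and antibiotics under 5% CO2. Seeded at 650–2000 cells/well and dosed 24 h later at 10^-6 or 10^-5 M from DMSO (1% final). After 72 h, MTS added for 3 h at 37 °C, then A490 read. % inhibition = (1 − OD treated/OD control) × 100.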

KB [6] = assay: Cytotoxicity against human KB cells at 10^-5 M after 72 hrs by MTS assay; format: functional; in short: as §1
KB [7] = assay: Cytotoxicity against human KB cells at 10^-6 M after 72 hrs by MTS assay; format: functional; in short: as §1
HL-60 = assay: Cytotoxicity against human HL60 cells after 72 hrs by MTS assay; format: functional, cell-based; conditions: HL-60, 72 h
In short: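 HL60 cells cultured in supplemented RPMI (10% fetal calf serum) under 5% CO2. Seeded at 650–2000 cells/well and treated 24 h later with compound from DMSO (1% final), 0.5 nM–10 µM. After 72 h, MTS added for 3 h at 37 °C, then A490 read. IC50 taken as 50% inhibition of proliferation; separate duplicate experiments.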

MCF7 [8] = assay: Cytotoxicity against human MCF7 cells at 10^-5 M after 72 hrs by MTS assay; format: functional, cell-based; in short: as §2
MCF7 [9] = assay: Cytotoxicity against human MCF7 cells at 10^-6 M after 72 hrs by MTS assay; format: functional, cell-based; in short: as §2
HCT-116 [10] = assay: Cytotoxicity against human HCT116 cells at 10^-6 M after 72 hrs by MTS assay; format: functional, cell-based; in short: as §2
PC-3 [11] = assay: Cytotoxicity against human PC3 cells at 10^-5 M after 72 hrs by MTS assay; format: functional, cell-based; in short: as §2
HCT-116 [12] = assay: Cytotoxicity against human HCT116 cells at 10^-5 M after 72 hrs by MTS assay; format: functional, cell-based; in short: as §2

| Compound | Activity (DNA [1]) | Activity (DNA [2]) | Activity (MRC5 [3]) | Activity (MRC5 [4]) | Activity (PC-3 [5]) | inhibition at 10 µM (KB [6]) | inhibition at 1 µM (KB [7]) | IC50 (HL-60) | Activity (MCF7 [8]) | Activity (MCF7 [9]) | Activity (HCT-116 [10]) | Activity (PC-3 [11]) | Activity (HCT-116 [12]) |
| --- | --- | --- | --- | --- | --- | --- | --- | --- | --- | --- | --- | --- | --- |
| CCC(CC)N/C(N)=N/c1cc(C)c2[nH]c3ccc(Br)cc3c2c1C | Active | Active | inactive | Active | inactive | 100% | 15% | 3.1 µM | Active | inactive | inactive | Active | Active |
| Cc1cc(/N=C(\N)NC(C)(C)C)c(C)c2c1[nH]c1ccc(Br)cc12 | Active |  |  |  |  | 100% | 16% | 4 µM |  |  |  |  |  |
| CCOC(=O)Oc1ccc2[nH]c3c(C)cc(N=C(N)N)c(C)c3c2c1 |  |  |  |  |  | 73% | 0% |  |  |  |  |  |  |
| CCCCN/C(N)=N/c1cc(C)c2[nH]c3ccc(Br)cc3c2c1C | Active |  |  |  |  | 100% | 26% | 3.5 µM |  |  |  |  |  |
| CCCCN/C(N)=N/c1cc(C)c2[nH]c3ccccc3c2c1C | Active |  |  |  |  | 98% | 5% |  |  |  |  |  |  |
| CCCN/C(N)=N/c1cc(C)c2[nH]c3ccccc3c2c1C | Active |  |  |  |  | 91% | 18% |  |  |  |  |  |  |
